Assay outcomes: PubChem BioAssay, The Scripps Research Institute Molecular Screening Center
UHRF1 binding: UHRF1 methyl-DNA binding inhibition. 0.75% of 370,000 active. Q96T88. inhibition, % at 4.4 µM. UHRF1 binding to methylated oligo, TR-FRET. AID 687016; in the data active = inhibition above about 21%;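 also: UHRF1 SRA domain binding a hemimethylated CpG hairpin DNA probe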
TDP2 inh: TDP2 (human) inhibition, absorbance primary screen. O95551. recombinant TDP2, T5PNP hydrolysis, p-nitrophenol absorbance 415 nm. inhibition, % at 12.8 µM. 0.34% of 370,000 active. AID 720702;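 active = inhibition above the mean of all tested compounds plus 3 SD, set per campaign, cut at about 25% in these data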
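System – recombinant human TDP2 · Quantity – TDP2 enzyme at 120 nM final · Doses – single concentration, 12.8 µM nominal, with 1% DMSO · Incubation – 2 h at 37 °C · Measured by – epi absorbance of p-nitrophenol freed from T5PNP by hydrolysis · Read-out – % inhibition relative to enzyme-containing and enzyme-free wells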
MBD2 DNA inh: MBD2-methylated oligo binding inhibition | Q9UBB5 | TR-FRET, MBD2 binding to methylated oligonucleotide | inhibition, % at 4.4 µM | 0.31% of 370,000 active | AID 686964; in the data active = inhibition above about 13%
LEDGF integ inh: blocks HIV-1 LEDGF/p75-dependent DNA integration; TR-FRET IN-LEDGF/p75 DNA integration, Eu/Cy5; inhibition, % at 3.7 µM; 0.64% of 370,000 active;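 active = inhibition above the screen-wide mean plus 3 SD, cut at about 13% in these data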;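 also: signal is the Cy5 over europium emission ratio at 671 and 618 nm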
Rin1 Abl inh: inhibitors of human Rin1-Abl protein interaction; TR-FRET Rin1/Abl binding, biochemical; P00519+Q13671; inhibition, % at 7.35 µM; 0.4% of 360,000 active; in the data active = inhibition above about 5%, passing the limit was not always enough
IN multimer up: counter-screen for LEDGF/p75 integration inhibitors: HIV-1 integrase multimerization activators; shares compounds with LEDGF integ inh; TR-FRET HIV-1 integrase multimerization, biochemical; activation, % at 7.7 µM; 17% of 2,000 active; in the data active = activation above about 8.9%
TR-FRET interf: optically interferes with TR-FRET readout in LEDGF counter-screen. shares compounds with LEDGF integ inh. TR-FRET optical interference counterscreen, HIV-1 IN multimerization. inhibition, % at 7.7 µM. 2,000 tested, under 10 active;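 active = inhibition above the mean over all tested compounds plus 3 SD, which no compound reached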
IN-LEDGF confirm: confirmation of HIV-1 LEDGF/p75-dependent integration inhibitors | AID 1053136 | 36% of 2,000 active | inhibition, % at 3.7 µM | TR-FRET LEDGF/p75-dependent HIV-1 integration, biochemical | shares compounds with LEDGF integ inh; in the data active = inhibition above about 14%
Numbers stand for hits; . = inactive; / = no result given. This is a sample that favours compounds with a hit; in the whole collection about 1.9% have one here.

SMILES | UHRF1 binding | TDP2 inh | MBD2 DNA inh | LEDGF integ inh | Rin1 Abl inh | IN multimer up | TR-FRET interf | IN-LEDGF confirm
O=C(C(=Cc1ccccc1)CN1CCCCC1)c1ccccc1 | . | . | . | 19 | . | . | . | .
Cc1ccc(NC(=O)CCc2ccccc2)cc1C | . | . | . | 72 | . | . | . | .
CCN(CC)C(=O)N1CCN(Cc2ccc3c(c2)OCO3)CC1 | . | . | . | . | . | / | / | /
CC(C)C(=O)Nc1cc(S(=O)(=O)N2CCOCC2)ccc1N1CCCCC1 | . | . | . | . | . | / | / | /
CC(=O)NNc1nc(-c2ccccc2)c2cc(Br)ccc2n1 | . | . | . | . | . | / | / | /
Cc1ccc(-c2nn(-c3ccccc3)cc2CO)o1 | . | . | . | 15.4 | . | . | . | .
CCOC(=O)[C@]12CCCC=C1N(Cc1ccccc1)C(=O)[C@H](CC(=O)N1CCCCCC1)C2 | . | . | . | 23 | / | . | . | .
O=C(CSc1nc2ccccc2o1)N/N=C/c1ccc(O)c(O)c1 | . | . | . | 17 | . | 62 | . | 73
Oc1ccccc1C=NN1CCN(Cc2ccccc2)CC1 | . | . | . | . | / | / | / | /
COc1ccc(CCNC(=O)c2nn(C)cc2Cl)cc1 | . | . | . | . | . | / | / | /
CCCc1nc2ccc(C)cn2c1Cc1ccc(C)cc1 | 21 | . | . | 14 | . | . | . | .
COc1cc2c(c(OC3OC(CO)C(O)C(O)C3O)c1)C(=O)CC(c1ccc(O)cc1)O2 (configuration not stated) | . | . | . | . | / | / | / | /
Cc1ccc(NC(=O)c2ccc3nc(N4CCOCC4)sc3c2)c(Cl)c1 | . | . | . | . | . | / | / | /
COc1ccc(-c2ccc(C(=O)Nc3cccc(NS(C)(=O)=O)c3)c3occc23)c(C)c1 | . | . | . | 16 | . | . | . | .
Oc1ccc(Br)cc1C=Nc1ccc(Cl)cc1 | . | . | . | . | . | / | / | /
CCOc1cccc(/C=N\NC(=O)c2cnccn2)c1O | . | . | . | . | / | / | / | /
CC(=O)Nc1ccc(S(=O)(=O)N2CCN(C(=O)C3COc4ccccc4O3)CC2)cc1 (configuration not stated) | . | . | . | . | . | / | / | /
O=C(Nc1ccc2[nH]ccc2c1)c1cc(-c2ccc(Cl)cc2)nc2ccccc12 | . | . | . | . | / | / | / | /
O=C(c1ccccc1)N1CCN(S(=O)(=O)c2ccccc2)CC1 | . | . | . | 44.2 | . | . | . | .
CN(Cc1ccco1)C(=O)c1cccc2c1C(=O)N(Cc1cccnc1)C2 | . | . | . | . | / | / | / | /
COC(=O)C(CN)CN1C(=O)c2ccccc2C1=O (configuration not stated) | . | . | . | . | / | / | / | /
O=C1c2cc(O)c(O)cc2S(=O)(=O)C1c1ccccc1 (configuration not stated) | 27 | . | . | 23 | . | . | . | .
O=C(COC(=O)c1sc2ccccc2c1Cl)NCC1CCCCC1 | . | . | . | 16 | . | . | . | .
CC(=NNC1=NCCN1)c1cnn(C2=NCCN2)c1C | . | . | . | 18 | . | . | . | .
COc1ccc2nc(NC(=O)c3ccccc3F)sc2c1 | . | . | . | 16 | . | . | . | .
CN1C(=O)C[C@@](C#N)(C(=O)NCc2ccc3c(c2)OCO3)[C@H]1c1ccccc1 | . | . | . | . | / | / | / | /
CCCC1CCC2(CC1)CCC2OC(=S)NCc1ccc(Cl)cc1 (configuration not stated) | . | . | . | . | / | / | / | /
Cc1ccc(S(=O)(=O)Nc2cc(C(=O)N3CCOCC3)ccc2N2CCCCC2)cc1 | . | . | . | 24.5 | . | . | . | .
O=C(NCC1COCCO1)C1CCN(S(=O)(=O)c2ccc(Br)s2)CC1 (configuration not stated) | . | . | . | . | / | / | / | /
COC(=O)c1ccc(N)cc1O | . | . | . | . | . | / | / | /
